# Test results published in paper PMC7236545 (Journal of the American Chemical Society, 2020).
# Tested on: HCT116 (wild-type APC) cells
# Experiment: Cell viability / toxicity in HCT116
# Format: cell-based
# Details: Homo sapiens, HCT-116, read-out: IC50 (viability / growth inhibition)
# Outline: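 Dose-response toxicity assay of test compound on human HCT116 (APC wild-type) cells. Cells are kept in low-serum medium (0.2% FBS with growth factors), not fully defined medium. IC50 is the concentration that reduces cell viability by 50%.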
compound,measurement,value
"CC[C@H](C)C(=O)O[C@H]1CCC=C2C=C[C@H](C)[C@H](CC[C@@H](O)C[C@@H](O)CC(=O)O)[C@H]21 [Compactin, compactin]",IC50,~18.6 µM
